Measured values of several laboratories.
JAK1: Tyrosine-protein kinase JAK1 (JAK1, Homo sapiens, UniProt P23458)
JAK1 JH1: Tyrosine-protein kinase JAK1, JH1 (JAK1, Homo sapiens, UniProt P23458)
JAK1 JH2: Tyrosine-protein kinase JAK1, JH2 (JAK1, Homo sapiens, UniProt P23458)

Structure (SMILES)	target	assay	conditions	endpoint	value
CC(C)(O)[C@H]1CC[C@H](Nc2ccc3ncc(-c4cccc(C(F)(F)F)c4)n3n2)CC1	JAK1	enzyme activity, inhibitor	1 µM	remaining activity	82.4%
CN(C)C1CCN(CC#Cc2nn(C3CCCC3)c3nc(NCc4ccccc4)ncc23)C1 (stereo not drawn)	JAK1	enzyme activity, inhibitor, FRET	10 µM	inhibition	2%
N[C@H]1CCN(c2nccc(-c3cnn4ncccc34)n2)C1	JAK1	binding	1 µM	remaining binding	60%
CS(=O)(=O)c1cc(C2(NC(=O)c3cncc4c3cnn4-c3ccc(F)cc3)CC2)ccn1	JAK1 JH1	cell-free assay, competition with immobilised ligand	1 µM	remaining binding	96%
CC(C)(C)c1nc2c(s1)c1nc(N)ncc1c1ccc(NS(=O)(=O)c3c(F)cccc3F)c(F)c12	JAK1	enzyme activity, inhibitor, radiometric	1 µM	remaining activity	90%
CN(CCCC(F)(F)F)c1nccc(-c2cnn3ncccc23)n1	JAK1 JH1	cell-free assay, competition with immobilised ligand	1 µM	remaining binding	100%
CCN(CC)CCNC(=O)c1c(C)[nH]c(/C=C2\C(=O)Nc3ccc(F)cc32)c1C	JAK1	cell-free assay	0.5 µM	remaining signal	71.9%
CS(=O)(=O)NCC[C@H](NC(=O)c1cncc2c1cnn2-c1ccc(F)cc1)c1ccnc(S(C)(=O)=O)c1	JAK1 JH1	cell-free assay, competition with immobilised ligand	1 µM	remaining binding	96%
CN1CC(Oc2cnc(C#N)cc2-c2ccn3nc(NC(=O)C4CC4)cc3c2)C1	JAK1	enzyme activity, inhibitor	1 µM	inhibition	-10%
Nc1ncnc2occ(-c3ccc(NC(=O)Nc4cc(C(F)(F)F)ccc4F)cc3)c12	JAK1 JH2	cell-free assay, inhibitor	20 µM	remaining signal	67%
Cc1cc(NC(=O)c2cccc3cc(-c4cccc5[nH]nc(N)c45)ccc23)ccc1F	JAK1 JH1	enzyme activity, inhibitor	0.1 µM	activity vs control	105%
Cc1cnc(NC2CCOCC2)nc1-n1cnc(C(=O)NC(CN)c2cc(F)cc(Cl)c2)c1 (stereo not drawn)	JAK1 JH1	enzyme activity, inhibitor, radiometric	1 µM	remaining activity	93%
CN(C)C(=O)Cn1cc(-c2nc(C3(c4ccc(-c5cnc(N)nc5)cc4)CC3)no2)cn1	JAK1 JH2	cell-free assay, competition with immobilised ligand	1 µM	remaining binding	100%
CN(c1nccc(-c2cnn3ncccc23)n1)C1CC1	JAK1	binding	1 µM	remaining binding	100%
CN([C@@H]1CCc2c(CC(=O)O)c3cc(S(C)(=O)=O)ccc3n2C1)S(=O)(=O)c1ccc(F)cc1	JAK1 JH2	cell-free assay, competition with immobilised ligand	1 µM	remaining binding	94%
Cc1ccc(C(=O)NCc2ccsc2)cc1C#Cc1cn(C(C)C)c2ncnc(N)c12	JAK1 JH1	enzyme activity, inhibitor	1 µM	activity vs control	94%
N#CCCc1ccc2c(c1)-c1[nH]c3ccc([N+](=O)[O-])cc3c1CC(=O)N2	JAK1	cell-free assay	0.5 µM	remaining signal	91.9%
CS(=O)(=O)N1CCCC(NC(=O)[C@H](CCC2CCCCC2)NC(=O)c2ccc(CNC(=O)c3cnc4ccccn34)cc2)C1 (stereo partly drawn)	JAK1 JH1	cell-free assay, competition with immobilised ligand	0.1 µM	remaining binding	64%
O=C(Nc1cnn(-c2csc(C(=O)NC3COC3)c2)c1)Nc1ccccc1Cl	JAK1	enzyme activity, inhibitor	5 µM	remaining activity	98.7%
c1cnn2ncc(-c3ccnc(N4CCC45COC5)n3)c2c1	JAK1 JH1	cell-free assay	1 µM	remaining signal	95%
CCCS(=O)(=O)Nc1ccc(F)c(C(=O)c2c[nH]c3ncc(-c4ccc(Cl)cc4)cc23)c1F	JAK1	enzyme activity, inhibitor	1 µM	inhibition	< 20%
O=C1NC(=O)c2cc(Nc3ccc(F)cc3)c(Nc3ccc(F)cc3)cc21	JAK1	cell-free assay	0.5 µM	remaining signal	91.5%
O=C(CSc1nc2nccnc2c(=O)n1CCc1ccccc1)Nc1nccs1	JAK1	enzyme activity, inhibitor	10 µM	inhibition	1%
CN1CCN(c2cnc3c(C4CCN(C(=O)c5ccc(OC(F)(F)F)cc5N)CC4)ncnc3c2)CC1	JAK1 JH1	cell-free assay, competition with immobilised ligand	1 µM	remaining binding	100%
CC/C(=N\NC(=O)NCc1cccc(O)c1)c1ccc(O)c(C)c1O	JAK1	enzyme activity, inhibitor	0.1 µM	inhibition	3.4%
Cc1ccc(C(=O)Nc2ccc(CN3CCN(C)CC3)c(C(F)(F)F)c2)cc1C#Cc1cnc2cccnn12	JAK1	enzyme activity, inhibitor	23.5 nM	remaining activity	86%
CCOC(=O)c1cc2cc(-c3cc(C(=O)NCc4ccc(C(=O)O)cc4)nn3C)ccc2[nH]1	JAK1 JH1	cell-free assay, competition with immobilised ligand	0.1 µM	remaining binding	100%
c1nc2c(Nc3ccc4c(c3)OCCO4)nc(Nc3ccc4c(c3)OCCO4)nc2[nH]1	JAK1 JH2	enzyme activity, inhibitor	10 µM	activity vs control	2.5%
COc1cc2ncnc(Nc3ccc(Oc4ccccc4)cc3C)c2cc1OC	JAK1	enzyme activity, inhibitor	1 µM	inhibition	-5%
CC1=C(C#N)[C@@H](c2ccc3[nH]nc(C)c3c2)C(C#N)=C(c2ccc(Cl)cc2)N1	JAK1 JH2	cell-free assay, competition with immobilised ligand	1 µM	remaining binding	38.2%
